Assay results taken from ChEMBL document CHEMBL2375239, “Improving the immunostimulatory potency of diethanolamine-containing lipid A mimics” (Bioorg Med Chem, 2013).
Activity calls are given as the source filed them. The rule behind the calls is not given here.

Legend:
Type in all cases: cell-based
Details in all cases: THP-1
[1] = target: T1, Toll-like receptor 4/MD-2 (Homo sapiens) (UniProt O00206+Q9Y6Y9); experiment: Agonist activity at TLR4/MD-2 receptor complex in human THP1 cells assessed as TNF-alpha release at 10^-3 uM after 24 hrs by ELISA
Method in brief: (§1)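 Mimics reconstituted in 20% DMSO/PBS with brief sonication, fresh aliquot per experiment, final DMSO ≤0.5%. THP-1 cells differentiated 48 h with 25 ng/mL PMA, washed, serum-starved 3 h. Stimulated 24 h across 10⁻⁴–10 µM. Supernatant TNF-α, IL-6 or IL-1β read by ELISA (450 nm, 540 nm correction). Duplicates; mean of two experiments.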

[2] = target: T1, Toll-like receptor 4/MD-2 (Homo sapiens); experiment: Agonist activity at TLR4/MD-2 receptor complex in human THP1 cells assessed as IL-6 release at 10 uM after 24 hrs by ELISA; method in brief: as §1
[3] = target: T1, Toll-like receptor 4/MD-2 (Homo sapiens); experiment: Agonist activity at TLR4/MD-2 receptor complex in human THP1 cells assessed as TNF-alpha release at 0.1 uM to 1 uM after 24 hrs by ELISA; method in brief: as §1
[4] = target: T1, Toll-like receptor 4/MD-2 (Homo sapiens); experiment: Agonist activity at TLR4/MD-2 receptor complex in human THP1 cells assessed as IL-1beta release at 10^-3 uM after 24 hrs by ELISA; method in brief: as §1
[5] = target: T1, Toll-like receptor 4/MD-2 (Homo sapiens); experiment: Agonist activity at TLR4/MD-2 receptor complex in human THP1 cells assessed as IL-1beta release at 0.1 uM to 1 uM after 24 hrs by ELISA; method in brief: as §1
[6] = target: T1, Toll-like receptor 4/MD-2 (Homo sapiens); experiment: Agonist activity at TLR4/MD-2 receptor complex in human THP1 cells assessed as TNF-alpha release at 10 uM after 24 hrs by ELISA; method in brief: as §1
[7] = target: T1, Toll-like receptor 4/MD-2 (Homo sapiens); experiment: Agonist activity at TLR4/MD-2 receptor complex in human THP1 cells assessed as IL-6 release at 0.1 uM to 1 uM after 24 hrs by ELISA; method in brief: as §1
[8] = target: T1, Toll-like receptor 4/MD-2 (Homo sapiens); experiment: Agonist activity at TLR4/MD-2 receptor complex in human THP1 cells assessed as IL-1beta release at 10 uM after 24 hrs by ELISA; method in brief: as §1
[9] = target: T1, Toll-like receptor 4/MD-2 (Homo sapiens); experiment: Agonist activity at TLR4/MD-2 receptor complex in human THP1 cells assessed as TNF-alpha release at 0.001 uM after 24 hrs by ELISA in presence of 0.1 uM of lipid IVa
Method in brief: (§2)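 THP-1 cells plated at 0.5 × 10⁶ cells/well in RPMI with 25 ng/mL PMA for 48 h. Adherent cells washed with PBS, held in serum-free RPMI 3 h, then stimulated 24 h with agonist plus increasing lipid IVa (dissolved in DMSO). Supernatant TNF-α and IL-1β measured by ELISA, A450 corrected at 540 nm. Duplicates; mean of two separate experiments.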

[10] = target: T1, Toll-like receptor 4/MD-2 (Homo sapiens); experiment: Agonist activity at TLR4/MD-2 receptor complex in human THP1 cells assessed as TNF-alpha release at 0.1 uM after 24 hrs by ELISA in presence of 0.5 uM of lipid IVa; method in brief: as §2
[11] = target: T1, Toll-like receptor 4/MD-2 (Homo sapiens); experiment: Agonist activity at TLR4/MD-2 receptor complex in human THP1 cells assessed as IL-1beta release at 0.1 uM after 24 hrs by ELISA in presence of lipid IVa in presence of 0.1 uM of lipid IVa; method in brief: as §2
[12] = target: T1, Toll-like receptor 4/MD-2 (Homo sapiens); experiment: Agonist activity at TLR4/MD-2 receptor complex in human THP1 cells assessed as TNF-alpha release at 0.1 uM after 24 hrs by ELISA in presence of 0.1 uM of lipid IVa; method in brief: as §2
[13] = target: T1, Toll-like receptor 4/MD-2 (Homo sapiens); experiment: Agonist activity at TLR4/MD-2 receptor complex in human THP1 cells assessed as IL-1beta release at 0.001 uM after 24 hrs by ELISA in presence of lipid IVa in presence of 0.1 uM of lipid IVa; method in brief: as §2
[14] = target: T1, Toll-like receptor 4/MD-2 (Homo sapiens); experiment: Agonist activity at TLR4/MD-2 receptor complex in human THP1 cells assessed as IL-1beta release at 10^-4 uM after 24 hrs by ELISA; method in brief: as §1
[15] = target: T1, Toll-like receptor 4/MD-2 (Homo sapiens); experiment: Agonist activity at TLR4/MD-2 receptor complex in human THP1 cells assessed as IL-1beta release at 0.1 uM after 24 hrs by ELISA in presence of lipid IVa in presence of 0.5 uM of lipid IVa; method in brief: as §2

| Activity [1] | Activity [2] | Activity [3] | Activity [4] | Activity [5] | Activity [6] | Activity [7] | Activity [8] | Activity [9] | Activity [10] | Activity [11] | Activity [12] | Activity [13] | Activity [14] | Activity [15] | Structure (SMILES) |
| --- | --- | --- | --- | --- | --- | --- | --- | --- | --- | --- | --- | --- | --- | --- | --- |
| Active | Active | Active | Active | Active | Active | Active | Active | – | – | – | – | – | – | – | CCCCCCCCCCCCCC(=O)O[C@H](CCCCCCCCCCC)CC(=O)N[C@H]1[C@H](OCCN(CCOP(=O)(O)O)C(=O)C[C@@H](CCCCCCCCCCC)OC(=O)CCCCCCCCCCCCC)O[C@H](CO)[C@@H](OP(=O)(O)O)[C@@H]1OC(=O)C[C@@H](CCCCCCCCCCC)OC(=O)CCCCCCCCCCCCC |
| Active | Active | Active | Active | Active | Active | Active | Active | Active | inactive | Active | Active | Active | Active | Active | CCCCCCCCCCCCCC(=O)O[C@H](CCCCCCCCCCC)CC(=O)N[C@H]1[C@H](OCCN(CC(=O)O)C(=O)C[C@@H](CCCCCCCCCCC)OC(=O)CCCCCCCCCCCCC)O[C@H](CO)[C@@H](OP(=O)(O)O)[C@@H]1OC(=O)C[C@@H](CCCCCCCCCCC)OC(=O)CCCCCCCCCCCCC |
| Active | Active | Active | Active | Active | Active | Active | Active | – | – | – | – | – | – | – | CCCCCCCCCCCCCC(=O)O[C@H](CCCCCCCCCCC)CC(=O)N[C@H]1[C@H](OCCN(CCO)C(=O)C[C@@H](CCCCCCCCCCC)OC(=O)CCCCCCCCCCCCC)O[C@H](CO)[C@@H](OP(=O)(O)O)[C@@H]1OC(=O)C[C@@H](CCCCCCCCCCC)OC(=O)CCCCCCCCCCCCC |
